Laboratory results reported in ChEMBL document CHEMBL2086296, “Synthesis of novel quinoline-2-one based chalcones of potential anti-tumor activity” (Eur J Med Chem, 2012).

Columns and labels:
HOP-62 = experiment: Cytotoxicity against human HOP62 cells after 24 hrs by SRB assay; assay type: functional; details: HOP-62, 24 h
How it was run: (§1)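 NCI 60-line screen. Cells in RPMI 1640 with 5% FBS and 2 mM L-glutamine, seeded at 5,000–40,000 cells/well by doubling time, then incubated 24 h at 37 °C, 5% CO2 before dosing. Time-zero plates fixed with TCA at drug addition. DMSO stocks diluted in medium with gentamicin to five concentrations, […]. Protein read by SRB staining. GI50, TGI and LC50 derived relative to control and time-zero.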

NCI-H522 = experiment: Cytotoxicity against human NCI-H522 cells after 24 hrs by SRB assay; assay type: functional; details: NCI-H522, 24 h; how it was run: as §1
COLO 205 = experiment: Cytotoxicity against human COLO205 cells after 24 hrs by SRB assay; assay type: functional; details: COLO 205, 24 h; how it was run: as §1
HCT-116 = experiment: Cytotoxicity against human HCT116 cells after 24 hrs by SRB assay; assay type: functional; details: HCT-116, 24 h; how it was run: as §1
HCT-15 = experiment: Cytotoxicity against human HCT15 cells after 24 hrs by SRB assay; assay type: functional; details: HCT-15, 24 h; how it was run: as §1
HT-29 = experiment: Cytotoxicity against human HT-29 cells after 24 hrs by SRB assay; assay type: functional; details: HT-29, 24 h; how it was run: as §1
SF-295 = experiment: Cytotoxicity against human SF295 cells after 24 hrs by SRB assay; assay type: functional; details: SF-295, 24 h; how it was run: as §1
SK-MEL-2 [1] = experiment: (§2) Cytotoxicity against human SK-MEL-2 cells after 24 hrs by SRB assay; assay type: functional; details: SK-MEL-2, 24 h; how it was run: as §1
OVCAR-4 [2] = experiment: (§3) Cytotoxicity against human OVCAR4 cells after 24 hrs by SRB assay; assay type: functional; details: OVCAR-4, 24 h; how it was run: as §1
OVCAR-8 [3] = experiment: (§4) Cytotoxicity against human OVCAR8 cells after 24 hrs by SRB assay; assay type: functional; details: OVCAR-8, 24 h; how it was run: as §1
SN12C [4] = experiment: (§5) Cytotoxicity against human SN12C cells after 24 hrs by SRB assay; assay type: functional; how it was run: as §1
786-0 [5] = experiment: (§6) Cytotoxicity against human 786-0 cells after 24 hrs by SRB assay; assay type: functional; details: 786-0, 24 h; how it was run: as §1
MCF7 [6] = experiment: (§7) Cytotoxicity against human MCF7 cells after 24 hrs by SRB assay; assay type: functional; details: MCF7, 24 h; how it was run: as §1
MDA-MB-231 [7] = experiment: (§8) Cytotoxicity against human MDA-MB-231 cells after 24 hrs by SRB assay; assay type: functional; details: MDA-MB-231, 24 h; how it was run: as §1
T47D = experiment: Cytotoxicity against human T47D cells after 24 hrs by SRB assay; assay type: functional
How it was run: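 NCI 60-cell screen. Cells are grown in RPMI 1640 with 5% FBS and 2 mM L-glutamine and seeded at 5,000–40,000 cells/well according to doubling time. They are preincubated 24 h at 37 °C in 5% CO2, and Tz plates are TCA-fixed at drug addition. Drug stock is in DMSO, diluted in medium with gentamicin, and tested at five concentrations (100, 10, 1.0, 0.1, […]). Protein is read by SRB staining. GI50, TGI and LC50 are derived relative to time-zero and control wells.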

CCRF-CEM = experiment: Cytotoxicity against human CCRF-CEM cells after 24 hrs by SRB assay; assay type: cell-based
How it was run: (§9)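 NCI 60-cell screen. Cells grown in RPMI 1640 with 5% FBS and 2 mM L-glutamine, seeded at 5,000–40,000 cells/well, preincubated 24 h at 37 °C in 5% CO2. Drug stock in DMSO, diluted in medium with gentamicin; five final concentrations, 100, 10, 1.0, 0.1 and […]. Time-zero plates were TCA-fixed. Protein read by SRB staining; GI50, TGI and LC50 taken relative to time-zero.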

HL-60 = experiment: Cytotoxicity against human HL60 cells after 24 hrs by SRB assay; assay type: cell-based; details: hl-60, 24 h; how it was run: as §9
MOLT-4 = experiment: Cytotoxicity against human MOLT4 cells after 24 hrs by SRB assay; assay type: cell-based; details: molt-4, 24 h; how it was run: as §9
NCI-H23 = experiment: Cytotoxicity against human NCI-H23 cells after 24 hrs by SRB assay; assay type: cell-based; details: nci-h23, 24 h; how it was run: as §9
NCI-H460 = experiment: Cytotoxicity against human NCI-H460 cells after 24 hrs by SRB assay; assay type: cell-based; details: nci-h460, 24 h; how it was run: as §9
HOP-92 = experiment: Cytotoxicity against human HOP92 cells after 24 hrs by SRB assay; assay type: cell-based; details: hop-92, 24 h; how it was run: as §9
KM12 = experiment: Cytotoxicity against human KM12 cells after 24 hrs by SRB assay; assay type: cell-based; details: km12, 24 h; how it was run: as §9
SF-539 = experiment: Cytotoxicity against human SF539 cells after 24 hrs by SRB assay; assay type: cell-based; details: sf-539, 24 h; how it was run: as §9
SF-268 = experiment: Cytotoxicity against human SF268 cells after 24 hrs by SRB assay; assay type: cell-based; details: sf-268, 24 h; how it was run: as §9
SNB-75 = experiment: Cytotoxicity against human SNB75 cells after 24 hrs by SRB assay; assay type: cell-based; details: snb-75, 24 h
How it was run: (§10)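 NCI 60-cell-line screen: cells grown in RPMI 1640 with 5% FBS and 2 mM L-glutamine, seeded at 5,000–40,000 cells/well by doubling time, and preincubated 24 h at 37 °C in 5% CO2. Time-zero plates were TCA-fixed. DMSO stocks were diluted in medium with gentamicin to five concentrations (100, 10, 1.0, 0.1, […]). Protein was read by SRB, and GI50, TGI and LC50 were derived against time-zero.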

RPMI-8226 = experiment: Cytotoxicity against human RPMI8226 cells after 24 hrs by SRB assay; assay type: functional; details: RPMI-8226, 24 h; how it was run: as §1
UACC-62 = experiment: Cytotoxicity against human UACC62 cells after 24 hrs by SRB assay; assay type: cell-based; details: uacc-62, 24 h; how it was run: as §10
SK-MEL-2 [8] = experiment: as §2; assay type: cell-based; details: sk-mel-2, 24 h; how it was run: as §9
OVCAR-3 = experiment: Cytotoxicity against human OVCAR3 cells after 24 hrs by SRB assay; assay type: cell-based; details: ovcar-3, 24 h; how it was run: as §9
OVCAR-4 [9] = experiment: as §3; assay type: cell-based; details: ovcar-4, 24 h; how it was run: as §9
OVCAR-8 [10] = experiment: as §4; assay type: cell-based; details: ovcar-8, 24 h; how it was run: as §9
SK-OV-3 = experiment: Cytotoxicity against human SKOV3 cells after 24 hrs by SRB assay; assay type: cell-based; details: sk-ov-3, 24 h; how it was run: as §10
ACHN = experiment: Cytotoxicity against human ACHN cells after 24 hrs by SRB assay; assay type: cell-based; how it was run: as §9
SN12C [11] = experiment: as §5; assay type: cell-based; how it was run: as §10
786-0 [12] = experiment: as §6; assay type: cell-based; details: 786-0, 24 h; how it was run: as §9
DU-145 = experiment: Cytotoxicity against human DU145 cells after 24 hrs by SRB assay; assay type: cell-based; details: du-145, 24 h; how it was run: as §9
MCF7 [13] = experiment: as §7; assay type: cell-based; details: mcf7, 24 h; how it was run: as §9
MDA-MB-231 [14] = experiment: as §8; assay type: cell-based; details: mda-mb-231, 24 h; how it was run: as §9
[15] = Cytotoxicity against human Hs 578T cells after 24 hrs by SRB assay; assay type: cell-based; how it was run: as §9

O=C(/C=C/c1cc2ccccc2[nH]c1=O)c1ccc(Cl)cc1
GI50 (HOP-62): 7.43 µM | TGI (HOP-62): 44.2 µM | GI50 (NCI-H522): 2.23 µM | TGI (NCI-H522): 6.58 µM | GI50 (COLO 205): 10.1 µM | TGI (COLO 205): 51.3 µM | GI50 (HCT-116): 3.26 µM | TGI (HCT-116): 14.8 µM | GI50 (HCT-15): 3.18 µM | TGI (HCT-15): 20.2 µM | GI50 (HT-29): 3.84 µM | TGI (HT-29): 22.5 µM | GI50 (SF-295): 4.57 µM | TGI (SF-295): 38.3 µM | GI50 (SK-MEL-2 [1]): 8.55 µM | TGI (SK-MEL-2 [1]): 25.7 µM | GI50 (OVCAR-4 [2]): 1.67 µM | TGI (OVCAR-4 [2]): > 100 µM | GI50 (OVCAR-8 [3]): 4.93 µM | TGI (OVCAR-8 [3]): 21.2 µM | GI50 (SN12C [4]): 8.16 µM | TGI (SN12C [4]): > 100 µM | GI50 (786-0 [5]): 13.8 µM | TGI (786-0 [5]): > 100 µM | GI50 (MCF7 [6]): 2.41 µM | TGI (MCF7 [6]): > 100 µM | GI50 (MDA-MB-231 [7]): 6.16 µM | TGI (MDA-MB-231 [7]): 28.3 µM | GI50 (T47D): 7.31 µM | TGI (T47D): > 100 µM | LC50 (CCRF-CEM): > 100 µM | LC50 (HL-60): > 100 µM | LC50 (MOLT-4): > 100 µM | LC50 (NCI-H23): > 100 µM | LC50 (NCI-H460): > 100 µM | LC50 (HOP-92): > 100 µM | LC50 (KM12): 98.9 µM | LC50 (SF-539): 74.2 µM | LC50 (SF-268): > 100 µM | LC50 (SNB-75): > 100 µM | GI50 (RPMI-8226): 2.23 µM | TGI (RPMI-8226): 16.1 µM | LC50 (UACC-62): > 100 µM | LC50 (SK-MEL-2 [8]): 72.6 µM | LC50 (OVCAR-3): > 100 µM | LC50 (OVCAR-4 [9]): > 100 µM | LC50 (OVCAR-8 [10]): 88.4 µM | LC50 (SK-OV-3): > 100 µM | LC50 (ACHN): 90.6 µM | LC50 (SN12C [11]): > 100 µM | LC50 (786-0 [12]): > 100 µM | LC50 (DU-145): > 100 µM | LC50 (MCF7 [13]): > 100 µM | LC50 (MDA-MB-231 [14]): > 100 µM | LC50 [15]: > 100 µM
